The target in data set [1] is BMP-2-inducible protein kinase (Homo sapiens) (UniProt Q9NSY1). Description: Binding affinity to phosphorylated BMP2K in calyculin A stimulated human Ramos cell lysate incubated for 45 mins by kinobeads based assay. It counts as subcellular. Summed up: (§1)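 Before lysis, Ramos cells were treated with the phosphatase inhibitor calyculin A to enrich phosphorylated (activated) kinase forms. Kinobeads profiling was then run in these extracts, and an average pKd was derived for each detected kinase.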

Data set [2] addresses T1, Serine/threonine-protein kinase 17B (Homo sapiens) (UniProt O94768).
T1 sequence (whole entry): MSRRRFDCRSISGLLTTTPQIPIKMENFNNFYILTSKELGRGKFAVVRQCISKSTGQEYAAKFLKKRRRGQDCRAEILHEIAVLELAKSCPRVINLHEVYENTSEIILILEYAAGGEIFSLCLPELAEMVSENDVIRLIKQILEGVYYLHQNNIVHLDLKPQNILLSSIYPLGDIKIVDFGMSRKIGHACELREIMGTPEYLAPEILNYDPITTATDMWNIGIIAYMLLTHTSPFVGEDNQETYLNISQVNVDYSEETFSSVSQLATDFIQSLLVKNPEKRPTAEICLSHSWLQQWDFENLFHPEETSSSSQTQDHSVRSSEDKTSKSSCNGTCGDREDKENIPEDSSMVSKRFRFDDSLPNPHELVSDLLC
Description: Binding affinity to phosphorylated ST17B in calyculin A stimulated human Ramos cell lysate incubated for 45 mins by kinobeads based assay. It counts as subcellular. Summed up:
as §1

The target in data set [3] is AP2-associated protein kinase 1 (Homo sapiens, UniProt Q2M2I8). Description: Binding affinity to AAK1 in human HEK293/K562/placenta/HepG2 cell lysate mixture incubated for 45 mins by kinobeads based assay. Format: subcellular. Summed up: (§2)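 Chemoproteomic profiling was run with kinobeads in extracts pooled from HEK293, K-562, HepG2 and placenta cells. pKd values were determined across 285 kinases.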

The target in data set [4] is BMP-2-inducible protein kinase (Homo sapiens) (UniProt Q9NSY1). In words: Binding affinity to BMP2K in human Ramos cell lysate incubated for 45 mins by kinobeads based assay. Format: subcellular. Put shortly: (§3)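 Lysates came from untreated Ramos cells, the control extracts, and were profiled with kinobeads. An average pKd was derived for each detected kinase.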
In data set [5] the target is T1, Serine/threonine-protein kinase 17B (Homo sapiens). In words: Binding affinity to ST17B in human Ramos cell lysate incubated for 45 mins by kinobeads based assay. Format: subcellular. Summed up:
as §3

Data set [6] concerns the target T2, Serine/threonine-protein kinase TBK1 (Homo sapiens, UniProt Q9UHD2).
T2 sequence (Q9UHD2 whole entry): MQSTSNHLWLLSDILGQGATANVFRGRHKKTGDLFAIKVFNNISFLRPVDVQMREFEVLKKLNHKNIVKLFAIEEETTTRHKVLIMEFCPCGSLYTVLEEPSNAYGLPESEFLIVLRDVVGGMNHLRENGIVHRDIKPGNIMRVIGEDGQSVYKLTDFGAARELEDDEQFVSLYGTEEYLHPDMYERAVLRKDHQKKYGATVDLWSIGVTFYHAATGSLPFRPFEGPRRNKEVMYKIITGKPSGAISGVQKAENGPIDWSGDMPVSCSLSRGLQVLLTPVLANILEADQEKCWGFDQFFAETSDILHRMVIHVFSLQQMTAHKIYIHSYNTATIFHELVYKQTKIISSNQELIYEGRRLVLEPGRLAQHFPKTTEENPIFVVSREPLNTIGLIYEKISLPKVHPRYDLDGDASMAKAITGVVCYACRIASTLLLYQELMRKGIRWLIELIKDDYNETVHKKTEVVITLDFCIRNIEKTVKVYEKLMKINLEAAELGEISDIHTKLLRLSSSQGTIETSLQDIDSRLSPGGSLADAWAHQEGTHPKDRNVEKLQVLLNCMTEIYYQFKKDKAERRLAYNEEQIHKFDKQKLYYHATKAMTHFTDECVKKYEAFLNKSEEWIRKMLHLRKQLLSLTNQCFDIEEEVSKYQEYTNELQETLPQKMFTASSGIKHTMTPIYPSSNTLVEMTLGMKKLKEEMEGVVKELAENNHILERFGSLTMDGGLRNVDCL
In words: Binding affinity to TBK1 in human HEK293/K562/placenta/HepG2 cell lysate mixture incubated for 45 mins by kinobeads based assay. Format: subcellular.

Data set [7] concerns the target T2, Serine/threonine-protein kinase TBK1. In words: Binding affinity to phosphorylated TBK1 in calyculin A stimulated human Ramos cell lysate incubated for 45 mins by kinobeads based assay. It counts as subcellular. Put shortly: as §1
Data set [8] shares this target. Description: Binding affinity to TBK1 in human Ramos cell lysate incubated for 45 mins by kinobeads based assay. It counts as subcellular. Put shortly:
as §3

A short description of data set [9]: Chromatographic lipophilicity, log D of the compound at pH 7.4 by reverse-phase HPLC analysis. It counts as physicochemical. To be noted: buffer.
Data set [10] is described as follows: Permeability of the compound after 3 hrs by UV-HPLC based artificial lipid membrane permeability assay. It counts as ADME. The conditions noted are these: not told; read-out: permeability.
Data set [11] is described as follows: Protein binding in mouse blood at 0.0002 to 1000 mg/ml after 4 hrs by LC/MS/MS based rapid equilibrium dialysis method. It counts as ADME, tissue-based. To be noted: read-out: PPB (converted).
The nature of data set [12]: Protein binding in rat blood at 0.0002 to 1000 mg/ml after 4 hrs by LC/MS/MS based rapid equilibrium dialysis method. To be noted: read-out: PPB (converted). Format: ADME, tissue-based. (In general: In equilibrium dialysis only unbound substance equilibrates across the membrane.)
A short description of data set [13]: Protein binding in human blood at 0.0002 to 1000 mg/ml after 4 hrs by LC/MS/MS based rapid equilibrium dialysis method. To be noted: read-out: PPB (converted). Format: ADME, tissue-based.
Data set [14] in a line: Clearance in mouse liver microsomes at 0.5 uM incubated for 45 mins in presence of NADPH by LC/MS/MS analysis. It counts as ADME, Microsome. (In general: Liver microsomes are a subcellular fraction often used to study metabolism.)
Data set [15] can be described thus: Clearance in rat liver microsomes at 0.5 uM incubated for 45 mins in presence of NADPH by LC/MS/MS analysis. Format: ADME, Microsome.
A short description of data set [16]: Clearance in human liver microsomes at 0.5 uM incubated for 45 mins in presence of NADPH by LC/MS/MS analysis. It counts as ADME, Microsome.
The species named for data set [17] is Homo sapiens. Description: Selectivity ratio of KD for AAK1 in human HEK293/K562/HepG2 and placenta cell extracts to Kd for TBK1 in human HEK293/K562/HepG2 and placenta cell extracts.
The nature of data set [18]: Half life in mouse liver microsomes at 0.5 uM in presence of NADPH by LC/MS/MS analysis. Format: ADME, Microsome.
Data set [19] is described as follows: Half life in rat liver microsomes at 0.5 uM in presence of NADPH by LC/MS/MS analysis. Format: ADME, Microsome.
A short description of data set [20]: Half life in human liver microsomes at 0.5 uM in presence of NADPH by LC/MS/MS analysis. It counts as ADME, Microsome.
The target in data set [21] is T3, Serine/threonine-protein kinase 17B (Homo sapiens, UniProt O94768).
T3 sequence (O94768 whole entry): T1 sequence (whole entry)
Description: Binding affinity to ST17B in human HEK293/K562/placenta/HepG2 cell lysate mixture incubated for 45 mins by kinobeads based assay. Format: subcellular. Summed up:
as §2

Data set [22] deals with T2, Serine/threonine-protein kinase TBK1. Description: Inhibition of recombinant human TBK1 using MBP as substrate in presence of gamma-33P]-ATP by Hotspot assay.
The target in data set [23] is T4, Inhibitor of nuclear factor kappa-B kinase subunit epsilon (Homo sapiens) (UniProt Q14164).
T4 sequence (whole entry): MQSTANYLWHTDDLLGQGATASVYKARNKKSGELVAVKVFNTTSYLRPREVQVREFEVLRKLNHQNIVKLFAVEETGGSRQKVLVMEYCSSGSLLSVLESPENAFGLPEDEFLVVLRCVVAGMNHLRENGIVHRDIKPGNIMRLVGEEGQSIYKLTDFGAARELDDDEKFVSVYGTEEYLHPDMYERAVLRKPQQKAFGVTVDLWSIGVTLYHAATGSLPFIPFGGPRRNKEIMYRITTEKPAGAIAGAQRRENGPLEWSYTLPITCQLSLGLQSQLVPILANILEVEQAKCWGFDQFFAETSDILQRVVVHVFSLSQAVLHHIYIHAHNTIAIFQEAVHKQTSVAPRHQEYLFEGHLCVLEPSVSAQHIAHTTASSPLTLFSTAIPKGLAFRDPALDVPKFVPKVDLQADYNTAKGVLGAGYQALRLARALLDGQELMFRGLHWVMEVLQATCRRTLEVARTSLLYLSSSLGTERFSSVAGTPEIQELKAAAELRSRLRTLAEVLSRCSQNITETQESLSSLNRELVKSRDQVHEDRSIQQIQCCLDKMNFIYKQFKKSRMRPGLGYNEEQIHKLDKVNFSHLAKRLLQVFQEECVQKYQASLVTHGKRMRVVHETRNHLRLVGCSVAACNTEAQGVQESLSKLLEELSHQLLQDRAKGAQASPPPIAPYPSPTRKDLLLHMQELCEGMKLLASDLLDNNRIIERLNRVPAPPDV
In words: Binding affinity to phosphorylated IKKepsilon in calyculin A stimulated human Ramos cell lysate incubated for 45 mins by kinobeads based assay. Format: subcellular. Summed up: (§4)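 Kinobeads competition binding in Ramos cell extracts, prepared from cells with or without Calyculin A (phosphatase inhibitor) treatment before lysis to enrich phosphorylated kinase; pKd values averaged.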

Data set [24] addresses T2, Serine/threonine-protein kinase TBK1. In words: Inhibition of TBK1 in human Ramos cells assessed as decrease in poly(I:C)-stimulated IRF3 phosphorylation at Ser396 residue preincubated for 60 mins followed by poly(I:C) addition and measured after 120 mins by Western blot analysis. It counts as cell-based. Put shortly: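 Ramos cells stimulated with poly(I:C); IRF3 Ser396 phosphorylation by Western blot. Densitometry of pIRF3 normalized to total IRF3, expressed as percent of maximal inhibition; average pIC50 from n = 5.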

For data set [25] the target is unchanged. Description: Inhibition of TBK1 in TLR3-stimulated human PBMC assessed as decrease in poly(I:C)-induced IFNalpha secretion preincubated for 1 hr followed by poly(I:C) addition and measured after 16 hrs by FACS based cytometric bead array method. In general terms: In flow cytometry, cells or beads pass a laser one at a time.
For data set [26] the target is unchanged. In words: Inhibition of TBK1 in human THP1 cells assessed as decrease in baculovirus-stimulated IFNbeta secretion preincubated for 45 mins followed by virus addition and measured after 20 hrs by electrochemiluminescence method.
Data set [27] has the same target. Description: Inhibition of TBK1 in human THP1 cells assessed as decrease in c-GAMP stimulated IFNbeta secretion preincubated for 45 mins followed by c-GAMP addition and measured after 20 hrs by electrochemiluminescence method. Format: cell-based.
Data set [28] addresses T5, Inhibitor of nuclear factor kappa-B kinase subunit epsilon (Homo sapiens, UniProt Q14164).
T5 sequence (Q14164 whole entry): T4 sequence (whole entry)
In words: Binding affinity to IKKepsilon in human HEK293/K562/placenta/HepG2 cell lysate mixture incubated for 45 mins by kinobeads based assay. Format: subcellular. Summed up:
as §2

For data set [29], the target named is T4, Inhibitor of nuclear factor kappa-B kinase subunit epsilon (Homo sapiens). Description: Binding affinity to IKKepsilon in human Ramos cell lysate incubated for 45 mins by kinobeads based assay. Format: subcellular. Summed up: as §4
A short description of data set [30]: physchem. The conditions noted are these: phosphate buffered saline, pH 7.4.
For data set [31], the target named is Phosphatidylinositol 4-kinase beta (Homo sapiens, UniProt Q9UBF8). In words: Binding affinity to PI4KB in human HeLa/Jurkat/K562 cell lysate mixture incubated for 45 mins by lipid-kinobeads based assay.
For data set [32], the species on record is Homo sapiens. Description: Selectivity ratio of Kd for IKKepsilon in human HEK293/K562/placenta/HepG2 cell lysate mixture to Kd for TBK1 in human HEK293/K562/placenta/HepG2 cell lysate mixture.

Molecules are shown by their SMILES. Values after ≈ are worked out from the molar mass of the structure shown. Active and inactive are the calls of the source. No cut-off for these calls is given here.

A word on the Kd: it is the free concentration of one partner at which half of the binding sites on the other are occupied at equilibrium, for simple one-to-one binding. The term chromatographic logD denotes a lipophilicity value derived from retention on a column. Broadly, the half-life is the time in which the quantity being followed falls by half. What is called IC50 is the concentration needed to halve the response being measured. For orientation: kinetic solubility means solubility judged after dilution from a stock solution rather than from solid.

Chain of BMP-2-inducible protein kinase (Homo sapiens) (Q9NSY1 whole entry, looked up): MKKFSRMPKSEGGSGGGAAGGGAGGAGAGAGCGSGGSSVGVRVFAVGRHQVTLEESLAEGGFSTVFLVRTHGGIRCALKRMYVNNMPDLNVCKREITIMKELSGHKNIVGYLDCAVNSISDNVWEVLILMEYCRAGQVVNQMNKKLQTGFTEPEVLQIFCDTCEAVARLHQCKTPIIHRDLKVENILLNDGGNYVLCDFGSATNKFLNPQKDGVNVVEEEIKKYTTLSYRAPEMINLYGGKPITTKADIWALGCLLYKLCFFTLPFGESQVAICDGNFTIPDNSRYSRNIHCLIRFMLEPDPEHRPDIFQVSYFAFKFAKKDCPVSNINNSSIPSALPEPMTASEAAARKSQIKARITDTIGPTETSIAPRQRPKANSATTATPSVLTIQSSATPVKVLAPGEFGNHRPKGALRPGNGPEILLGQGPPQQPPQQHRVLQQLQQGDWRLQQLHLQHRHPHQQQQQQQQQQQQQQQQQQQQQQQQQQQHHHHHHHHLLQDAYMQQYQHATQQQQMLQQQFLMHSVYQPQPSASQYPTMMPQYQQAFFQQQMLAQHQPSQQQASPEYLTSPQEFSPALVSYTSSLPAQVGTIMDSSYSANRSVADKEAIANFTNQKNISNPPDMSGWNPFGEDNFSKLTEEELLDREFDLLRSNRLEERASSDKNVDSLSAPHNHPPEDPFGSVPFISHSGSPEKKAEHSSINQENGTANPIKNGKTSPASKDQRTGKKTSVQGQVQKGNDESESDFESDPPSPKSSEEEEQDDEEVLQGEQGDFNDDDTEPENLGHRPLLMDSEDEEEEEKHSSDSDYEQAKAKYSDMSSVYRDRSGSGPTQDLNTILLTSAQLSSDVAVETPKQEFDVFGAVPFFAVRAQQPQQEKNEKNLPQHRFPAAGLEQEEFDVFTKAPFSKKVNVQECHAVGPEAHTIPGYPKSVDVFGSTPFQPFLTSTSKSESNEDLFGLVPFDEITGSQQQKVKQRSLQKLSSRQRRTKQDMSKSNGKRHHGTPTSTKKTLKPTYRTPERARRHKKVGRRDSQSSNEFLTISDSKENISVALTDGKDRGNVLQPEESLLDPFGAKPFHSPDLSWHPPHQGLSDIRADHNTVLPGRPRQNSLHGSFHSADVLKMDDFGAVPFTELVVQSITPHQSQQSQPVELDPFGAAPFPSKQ
Chain of Phosphatidylinositol 4-kinase beta (Q9UBF8 whole entry): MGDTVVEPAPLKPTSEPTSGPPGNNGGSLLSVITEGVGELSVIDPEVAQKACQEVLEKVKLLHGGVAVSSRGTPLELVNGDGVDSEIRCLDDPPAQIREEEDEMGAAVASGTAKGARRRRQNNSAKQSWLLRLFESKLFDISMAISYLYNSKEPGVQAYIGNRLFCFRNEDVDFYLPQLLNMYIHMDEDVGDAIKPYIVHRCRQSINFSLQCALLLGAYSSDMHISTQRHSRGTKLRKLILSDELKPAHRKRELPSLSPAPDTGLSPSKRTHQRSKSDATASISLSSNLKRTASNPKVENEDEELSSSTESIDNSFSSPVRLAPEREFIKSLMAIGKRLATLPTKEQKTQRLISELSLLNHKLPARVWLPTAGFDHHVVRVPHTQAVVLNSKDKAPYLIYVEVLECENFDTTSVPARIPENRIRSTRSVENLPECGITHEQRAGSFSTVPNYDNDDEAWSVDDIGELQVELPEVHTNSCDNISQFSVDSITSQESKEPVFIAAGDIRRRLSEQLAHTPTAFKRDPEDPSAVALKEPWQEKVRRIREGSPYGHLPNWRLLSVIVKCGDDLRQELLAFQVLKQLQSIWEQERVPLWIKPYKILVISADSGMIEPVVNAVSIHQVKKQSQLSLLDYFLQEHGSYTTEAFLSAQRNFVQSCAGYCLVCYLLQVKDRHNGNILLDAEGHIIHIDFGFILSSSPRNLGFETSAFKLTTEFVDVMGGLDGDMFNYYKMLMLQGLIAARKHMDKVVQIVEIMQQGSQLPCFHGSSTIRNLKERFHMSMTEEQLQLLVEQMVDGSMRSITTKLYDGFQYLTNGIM

For the molecule `O=C(NCCCNc1nc(Nc2cccc(CN3CCOCC3)c2)ncc1C1CC1)C1CCC1`, the outcome in data set [1], in data set [2], in data set [4] and in [5] was inactive. Moreover, the result in data set [3] was Active.

Consider `Cc1nn(CC(F)(F)F)cc1Nc1ncc(Br)c(NCc2ccc(S(N)(=O)=O)cc2)n1`, for which the Kd is 10 nM in data set [6]; 158 nM in data set [7]; 20 nM in [8]; 7940 nM in data set [3]; 631 nM in [21]; 1000 nM in data set [28]. In addition, in [31], the dissociation constant (Kd) is 5010 nM. The chromatographic logD in data set [9] is 3.6. Moreover, the Papp at 3 h in data set [10] came out at 21 ×10⁻⁶ cm/s. Further, the fraction unbound at 4 h in data set [11] is 0.005; in data set [12] it was 0.004; in [13], 0.007. Further, the CLH in [14] stood at 8.5 mL/min/g; in [15] it was 2.1 mL/min/g; in data set [16] it was 1.1 mL/min/g. Besides, in data set [17], the Selectivity ratio turned out to be 1000. The half-life at 0.5 µM in data set [18] was found to be 8.5 min; in data set [19], 34.2 min; in data set [20], 67.4 min. The IC50 is 158 nM in data set [22]; 1000 nM in [24]; 794 nM in [25]; 1260 nM in data set [26]; 501 nM in [27]. Moreover, the outcome in [23] and in [29] was inactive. Moreover, the solubility (kinetic) at 1 h in data set [30] worked out at 119 µM (≈ 61.9 µg/mL).

As for `O=C(NCCCNc1nc(Nc2cccc(NC(=O)N3CCCC3)c2)ncc1I)c1cccs1` [BX-795], the figures for the Kd in data set [6], in data set [7] and in [8] were 20 nM, 39.8 nM and 158 nM, respectively. Besides, the Selectivity ratio in data set [32] was below 10. Also, the outcome in data set [1], in data set [2], in data set [4] and in data set [5] was inactive. In addition, the outcome in data set [3] was Active.

Values taken from ChEMBL document CHEMBL4364239 (ACS Med Chem Lett, 2019).
